# Data reported in ChEMBL document CHEMBL1152982, “Synthetic analogue of rocaglaol displays a potent and selective cytotoxicity in cancer cells: involvement of apoptosis inducing factor and caspase-12” (J Med Chem, 2009).
# Activity calls are given as the source filed them. No cut-off for these calls is given here. Residues, ends and D or L forms follow the SMILES beside them. *: point of attachment. Cbz = O=C(OCc1ccccc1)*; CH2F = FC*
# Key:
# KB = experiment: Cytotoxicity against human KB cells after 72 hrs by MTS assay; format: functional, cell-based
# In short: (§1)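 Human cancer lines treated for 72 h and proliferation/viability read by MTS assay; dose-response curves in duplicate with IC50 taken from the curves; MCF7R is the P-gp (MDR1)-expressing resistant line.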
# HCT-116 = experiment: Cytotoxicity against human HCT116 cells after 72 hrs by MTS assay; format: functional, cell-based; details: HCT-116, 72 h; in short: as §1
# HCT-15 = experiment: Cytotoxicity against human HCT15 cells after 72 hrs by MTS assay; format: functional, cell-based; in short: as §1
# HL-60 [1] = experiment: Cytotoxicity against human HL60 cells after 72 hrs by MTS assay; format: functional, cell-based; details: HL-60, 72 h
# In short: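 HL60 cells exposed to compound for 72 h; proliferation/viability read by MTS assay. IC50 taken from dose-response curves run in duplicate.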
# [2] = target: ATP-dependent translocase ABCB1 (Homo sapiens, UniProt P08183); experiment: Inhibition of P-glycoprotein expressing human MCF7 cells assessed as change in rhodamine 123 efflux at 0.1 to 1 uM; format: cell-based
# ATP-dependent translocase ABCB1, sequence (P08183 whole entry): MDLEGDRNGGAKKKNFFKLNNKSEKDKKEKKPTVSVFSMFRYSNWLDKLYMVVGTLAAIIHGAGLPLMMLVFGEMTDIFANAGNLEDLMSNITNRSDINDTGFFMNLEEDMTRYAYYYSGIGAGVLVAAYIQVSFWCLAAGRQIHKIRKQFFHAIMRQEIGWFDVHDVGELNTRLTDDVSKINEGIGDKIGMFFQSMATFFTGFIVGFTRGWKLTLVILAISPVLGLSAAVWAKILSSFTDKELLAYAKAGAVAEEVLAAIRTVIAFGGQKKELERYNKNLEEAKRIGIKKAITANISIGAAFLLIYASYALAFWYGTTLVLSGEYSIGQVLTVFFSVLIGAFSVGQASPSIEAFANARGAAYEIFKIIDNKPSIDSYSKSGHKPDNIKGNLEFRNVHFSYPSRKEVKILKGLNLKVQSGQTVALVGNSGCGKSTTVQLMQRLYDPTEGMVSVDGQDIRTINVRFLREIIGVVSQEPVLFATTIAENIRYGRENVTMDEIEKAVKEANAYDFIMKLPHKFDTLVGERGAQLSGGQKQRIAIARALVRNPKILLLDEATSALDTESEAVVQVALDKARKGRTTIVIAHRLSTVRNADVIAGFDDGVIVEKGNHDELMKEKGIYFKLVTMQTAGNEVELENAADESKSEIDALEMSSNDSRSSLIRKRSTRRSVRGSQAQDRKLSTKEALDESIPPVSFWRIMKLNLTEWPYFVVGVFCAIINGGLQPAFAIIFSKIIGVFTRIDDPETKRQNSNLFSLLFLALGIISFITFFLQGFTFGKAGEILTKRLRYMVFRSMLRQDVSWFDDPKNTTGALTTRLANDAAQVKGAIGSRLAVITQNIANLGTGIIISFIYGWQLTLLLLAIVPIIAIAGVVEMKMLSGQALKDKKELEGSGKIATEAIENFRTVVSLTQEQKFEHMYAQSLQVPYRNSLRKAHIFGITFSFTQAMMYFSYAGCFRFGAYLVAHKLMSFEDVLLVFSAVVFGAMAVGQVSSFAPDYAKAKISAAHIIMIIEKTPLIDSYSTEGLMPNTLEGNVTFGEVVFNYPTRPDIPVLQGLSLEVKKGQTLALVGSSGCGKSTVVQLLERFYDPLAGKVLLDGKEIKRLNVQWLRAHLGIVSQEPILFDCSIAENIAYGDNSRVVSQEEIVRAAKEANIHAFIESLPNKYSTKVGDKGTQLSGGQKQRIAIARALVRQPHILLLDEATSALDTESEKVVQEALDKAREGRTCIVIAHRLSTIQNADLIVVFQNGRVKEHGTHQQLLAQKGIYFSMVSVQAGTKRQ
# MCF7 [3] = experiment: Cytotoxicity against human MCF7 cells expressing P-glycoprotein after 72 hrs by MTS assay; format: functional, cell-based; in short: as §1
# MCF7 [4] = experiment: Cytotoxicity against human MCF7 cells after 72 hrs by MTS assay; format: functional, cell-based; in short: as §1
# HepG2 [5] = experiment: Cytotoxicity against human HepG2 cells after 72 hrs by MTS assay; format: functional, cell-based; in short: as §1
# HeLa = experiment: Binding affinity to eIF4A in human HeLa cell extract by agarose pulldown assay; format: cell-free
# [6] = Inhibition of cap-dependent […] of firefly luciferase in mouse Krebs2 cell extract; format: functional, cell-free
# HL-60 [7] = experiment: Cell cycle arrest in human HL60 cells assessed as increase in G0/G1 peak at 200 nM after 48 hrs by FACS analysis; format: functional, cell-based
# In short: (§2)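 HL60 cells treated for 48 h; vehicle control 1% DMSO, doxorubicin as positive control. Propidium iodide staining, DNA content by flow cytometry giving cell-cycle distribution (G2/M, G0-G1 peaks); n = 4, each sample in duplicate.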
# [8] = Drug localization in mitochondria of human HeLa cells after 2 hrs by Mito-Tracker Red dye
# [9] = Drug localization in golgi apparatus of human HeLa cells after 2 hrs by Brefeldin tracker; format: ADME, cell-based
# In short: (§3)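 Live HeLa cells incubated with 50 μM fluorescent probe for 2 h, then 15 min with 1 μM organelle dye: Mito-Tracker Red (mitochondria), ER-tracker red (endoplasmic reticulum), or BODIPY 558/568 brefeldin A (ER plus Golgi). Localization judged by overlap of probe and dye signals in merged confocal images.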
# [10] = Drug localization in endoplasmic reticulum of human HeLa cells after 2 hrs by ER tracker; format: ADME, cell-based; in short: as §3
# HL-60 [11] = experiment: Cell cycle arrest in human HL60 cells assessed as accumulation of cells in G2/M phase at 20 nM after 48 hrs by FACS analysis; format: functional, cell-based; in short: as §2
# H9c2 [12] = experiment: Induction of apoptosis in rat H9c2 cells at 1 uM after 24 hrs by FACS analysis; format: cell-based; details: h9c2, 24 h
# In short: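 Rat H9c2 cardiomyoblasts treated 24 h with compound or vehicle. Cells labeled with annexin V and propidium iodide and analyzed by FACS for apoptosis.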
# HL-60 [13] = experiment: Induction of apoptosis in human HL60 cells assessed as increase in caspase 3/7-mediated at 1 uM after 48 hrs measured by spectroscopy; format: functional
# In short: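 HL60 cells treated 48 h. Whole-cell extracts tested for cleavage of the caspase-3 substrate DEVD-AMC, with fluorescence release read spectroscopically. Rates taken from the slope of the linear time course and expressed as fold-activation over the DMSO-treated control.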
# [14] = Drug localization in mitochondria of human HeLa cells at 50 uM after 2 hrs by Mito-Tracker Red dye; format: ADME; in short: as §3
# [15] = Drug localization in endoplasmic reticulum of human HeLa cells at 50 uM after 2 hrs by ER tracker; format: ADME, cell-based; in short: as §3
# HepG2 [16] = experiment: Enhancement of doxorubicin-induced cytotoxicity against human HepG2 cells after 72 hrs by MTS assay; format: functional, cell-based
# In short: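 HepG2 cells given the test agent alone or together with 150 nM doxorubicin for 72 h; proliferation by MTS assay; duplicate experiments, n = 3.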
# HL-60 [17] = experiment: Antiproliferative activity against human HL60 cells at 50 nM in presence of […] inhibitor 3-methyladenine; format: functional, cell-based
# In short: (§4)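 HL60 cells exposed for 72 h, with or without co-treatment with Z-VAD-FMK (50 μM), necrostatin-1 (50 μM) or 3-methyladenine (2 mM). Antiproliferative effect was compared against vehicle.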
# HL-60 [18] = experiment: Cell cycle arrest in human HL60 cells assessed as accumulation of cells in G2/M phase at 200 nM after 48 hrs by FACS analysis; format: functional, cell-based; in short: as §2
# H9c2 [19] = experiment: Induction of apoptosis in rat H9c2 cells at 0.5 to 50 nM after 24 hrs by FACS analysis; format: cell-based; details: h9c2, 24 h, 0.05 µM
# In short: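 Rat H9c2 cardiomyoblasts treated 24 h (0.5-50 nM) or 24, 48 and 72 h (20 nM) versus vehicle; annexin V plus propidium iodide labeling and FACS for apoptosis; viability in parallel by MTS; doxorubicin 1 μM as positive control.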
# HL-60 [20] = experiment: Inhibition of proteasome activity in human HL60 cells at 20 to 200 nM; format: subcellular
# In short: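 Lysates of HL60 cells incubated with compound; in vitro chymotrypsin-like and trypsin-like proteasome activities measured with fluorogenic AMC substrates (LLVY-AMC, RLR-AMC).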
# HL-60 [21] = experiment: Induction of apoptosis in human HL60 cells assessed as caspase 3/7-mediated DEVD-AMC substrate cleavage at 1 to 1000 nM after 48 hrs by spectroscopy; format: functional, cell-based
# In short: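 HL60 cells treated 48 h, doxorubicin as positive control; whole-cell extracts incubated with DEVD-AMC, fluorescence release followed over time; rate from slope of linear phase, expressed as fold-activation over DMSO-treated control.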
# HL-60 [22] = experiment: Cell cycle arrest in human HL60 cells assessed as increase in G0/G1 peak at 20 nM after 48 hrs by FACS analysis; format: functional, cell-based; in short: as §2
# HL-60 [23] = experiment: Antiproliferative activity against human HL60 cells at 50 nM in presence of caspase inhibitor Z-VAD-FMK; format: functional, cell-based; in short: as §4
# HL-60 [24] = experiment: Antiproliferative activity against human HL60 cells at 50 nM in presence of […] inhibitor necrostatin 1; format: functional, cell-based; in short: as §4
# HL-60 [25] = experiment: Cytotoxicity against human HL60 cells; format: functional, cell-based
# HL-60 [26] = experiment: Inhibition of chymotrypsin-like activity of proteasome in human HL60 cells at 100 nM
# In short: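 Lysates of HL60 cells treated with compound; chymotrypsin-like proteasome activity of the lysate measured in vitro.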
# [27] = Homo sapiens, MCF7, 72 h, read-out: IC50
# [28] = Homo sapiens, HCT-15, 72 h, read-out: IC50
# [29] = Homo sapiens, HepG2, 72 h, read-out: IC50
smiles,measurement,setting,value
COc1ccc([C@@H]2C[C@@H](O)[C@@]3(O)c4c(OC)cc(OC)cc4O[C@@]23c2ccccc2)cc1,IC50,KB,> 10000 nM
same,IC50,HCT-116,> 10000 nM
same,IC50,HCT-15; hct-15,Not Active
same,IC50,HL-60 [1],> 10000 nM
same,Activity,[2],Not Active
same,IC50,MCF7 [3]; [27],> 10000 nM
same,IC50,MCF7 [4]; mcf7,Not Active
same,IC50,HepG2 [5]; hepg2,Not Active
COc1cc(OC)c2c(c1)O[C@@]1(c3ccc(Br)cc3)[C@H](c3ccccc3)[C@@H](C(=O)NCCOCCOCCOCCOCCOCCOCN)[C@@H](O)[C@@]21O,Activity,HeLa,inactive
CC(=O)O[C@@]12CO[C@@H]1C[C@H](O)[C@@]1(C)C(=O)[C@H](O)C3=C(C)[C@@H](OC(=O)[C@H](O)[C@@H](NC(=O)OC(C)(C)C)c4ccccc4)C[C@@](O)([C@@H](OC(=O)c4ccccc4)[C@H]21)C3(C)C.O.O.O [DOCETAXEL],IC50,KB,0.2 nM
same,IC50,HCT-116,0.5 nM
same,IC50,HCT-15; [28],13 nM
same,IC50,HL-60 [1],0.5 nM
same,IC50,MCF7 [3]; mcf7,Not Active
same,IC50,MCF7 [4]; mcf7,Not Active
same,IC50,HepG2 [5]; hepg2,Not Active
COC(=O)[C@H]1[C@@H](OC=O)[C@@]2(O)c3c(OC)cc(OC)cc3O[C@@]2(c2ccc(OC)cc2)[C@@H]1c1ccccc1,IC50,[6],3000 nM
CC[C@]1(O)C[C@@H]2CN(CCc3c([nH]c4ccccc34)[C@@](C(=O)OC)(c3cc4c(cc3OC)N(C)[C@H]3[C@@](O)(C(=O)OC)[C@H](OC(C)=O)[C@]5(CC)C=CCN6CC[C@]43[C@@H]65)C2)C1 [VINBLASTINE],IC50,KB,0.8 nM
same,IC50,HCT-116,1.3 nM
same,IC50,HCT-15; [28],10 nM
same,IC50,HL-60 [1],1 nM
same,IC50,MCF7 [3]; mcf7,Not Active
same,IC50,MCF7 [4]; [27],4.6 nM
same,IC50,HepG2 [5]; hepg2,Not Active
CC(=O)NCCOCCOCCNC(=O)Cc1cc(=O)oc2cc(N(C)C)ccc12,Activity,HL-60 [7],inactive
same,Activity,[8],Not Active
same,Activity,[9],Not Active
same,Activity,[10],Not Active
COC(=O)[C@H]1[C@@H](O)[C@@]2(O)c3c(OC)cc(O[C@@H]4O[C@@H]([C@H](O)CO)CO[C@H]4OC)cc3O[C@@]2(c2ccc(OC)cc2)[C@@H]1c1ccccc1 [SILVESTROL],IC50,[6],300 nM
COc1cccc2c1C(=O)c1c(O)c3c(c(O)c1C2=O)C[C@@](O)(C(=O)CO)C[C@@H]3O[C@H]1C[C@H](N)[C@H](O)[C@H](C)O1 [DOXORUBICIN],Activity,HL-60 [11],Active
same,IC50,KB,1 nM
same,fold change (FC),H9c2 [12],3
same,IC50,HCT-116,6 nM
same,IC50,HCT-15; [28],81 nM
same,IC50,HL-60 [1],13 nM
same,IC50,MCF7 [3]; [27],58 nM
same,fold change (FC),HL-60 [13],14
same,IC50,MCF7 [4]; [27],12 nM
same,IC50,HepG2 [5]; [29],240 nM
COc1ccc2c(c1)O[C@@]1(c3ccc(Br)cc3)[C@H](c3ccccc3)[C@@H](C(=O)NCCOCCOCCNC(=O)Cc3cc(=O)oc4cc(N(C)C)ccc34)[C@@H](O)[C@@]21O,Activity,[14],Not Active
same,Activity,[15],Active
same,IC50,HL-60 [1],130 nM
CC[C@@]1(O)C(=O)OCc2c1cc1n(c2=O)Cc2cc3ccccc3nc2-1 [CAMPTOTHECIN],IC50,KB,38 nM
same,IC50,HCT-116,2 nM
same,IC50,HCT-15; [28],3 nM
same,IC50,HL-60 [1],6 nM
same,IC50,MCF7 [3]; [27],3 nM
same,IC50,MCF7 [4]; [27],10 nM
same,IC50,HepG2 [5]; [29],455 nM
COc1ccc([C@@]23Oc4cc(OC)cc(OC)c4[C@]2(O)[C@H](O)C[C@H]3c2ccccc2)cc1 (racemic) [ROCAGLAOL],Activity,HL-60 [11],Active
same,Activity,HL-60 [7],Active
same,IC50,KB,2 nM
same,Activity,HepG2 [16],Active
same,Activity,HL-60 [17],inactive
same,Activity,HL-60 [18],Active
same,Activity,H9c2 [19],Not Active
same,Activity,HL-60 [20],inactive
same,Activity,HL-60 [21],inactive
same,IC50,HCT-116,6 nM
same,Activity,HL-60 [22],Active
same,IC50,HCT-15; [28],6 nM
same,Activity,HL-60 [23],inactive
same,IC50,HL-60 [1],3 nM
same,Activity,HL-60 [24],inactive
same,Activity,[2],Not Active
same,IC50,MCF7 [3]; [27],4 nM
same,IC50,MCF7 [4]; [27],4 nM
same,IC50,HepG2 [5]; [29],70 nM
COc1cc(OC)c2c(c1)O[C@@]1(c3ccccc3)[C@H](c3ccccc3)C[C@@H](O)[C@@]21O,IC50,KB,2500 nM
same,IC50,HCT-116,6000 nM
same,IC50,HCT-15; [28],8000 nM
same,IC50,HL-60 [1],6000 nM
same,Activity,[2],Not Active
same,IC50,MCF7 [3]; [27],10000 nM
same,IC50,MCF7 [4]; [27],10000 nM
same,IC50,HepG2 [5]; [29],> 10000 nM
COC(=O)C[C@H](NC(=O)[C@H](C)NC(=O)[C@@H](NC(=O)[C@H](C)NC(=O)OCc1ccccc1)[C@@H](C)O)C(=O)CF (Cbz-ATAD(OMe)-CH2F),Activity,HL-60 [25],Active
CC(C)C[C@H](NC(=O)[C@H](Cc1ccccc1)NC(=O)c1cnccn1)B(O)O,Activity,HL-60 [26],Active
